What was measured:
Intestine [1] = experiment: Biodistribution in ddY mouse intestine at 1 uCi/100 uL, iv after 15 mins by gamma counting; format: ADME, organism-based; conditions: in vivo, 0.25 h
Outline: (§1)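 Normal female ddY mice (5 weeks, about 20 g; n = 4 per group) received radiotracer iv. Organs were removed and weighed at 2–120 min and counted in a γ-counter. Percent dose per gram of wet tissue was calculated against diluted aliquots of the injected material and reported as mean ± SD.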

Brain [2] = experiment: Biodistribution in ddY mouse brain at 1 uCi/100 uL, iv after 2 mins by gamma counting; format: ADME, organism-based; conditions: in vivo; outline: as §1
Stomach [3] = experiment: Biodistribution in ddY mouse stomach at 1 uCi/100 uL, iv after 2 mins by gamma counting; format: ADME, organism-based; conditions: in vivo
Spleen [4] = experiment: Biodistribution in ddY mouse spleen at 1 uCi/100 uL, iv after 15 mins by gamma counting; format: ADME, organism-based; conditions: in vivo, 0.25 h
Brain [5] = experiment: Biodistribution in ddY mouse brain at 1 uCi/100 uL, iv after 15 mins by gamma counting; format: ADME, organism-based; conditions: in vivo, 0.25 h; outline: as §1
Thyroid gland [6] = experiment: Biodistribution in ddY mouse thyroid at 1 uCi/100 uL, iv after 120 mins by gamma counting; format: ADME, organism-based; conditions: in vivo, 2 h
Kidney [7] = experiment: Biodistribution in ddY mouse kidney at 1 uCi/100 uL, iv after 120 mins by gamma counting; format: ADME, organism-based; conditions: in vivo, 2 h; outline: as §1
Spleen [8] = experiment: Biodistribution in ddY mouse spleen at 1 uCi/100 uL, iv after 2 mins by gamma counting; format: ADME, organism-based; conditions: in vivo
Thyroid gland [9] = experiment: Biodistribution in ddY mouse thyroid at 1 uCi/100 uL, iv after 60 mins by gamma counting; format: ADME, organism-based; conditions: in vivo, 1 h
Blood [10] = experiment: Biodistribution in ddY mouse blood at 1 uCi/100 uL, iv after 120 mins by gamma counting; format: ADME, organism-based; conditions: in vivo, 2 h; outline: as §1
[11] = Partition coefficient, log D of the compound; format: physicochemical; conditions: octanol/water
Outline: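 Radiotracer partitioned between n-octanol and PBS: vortexed 3 min at room temperature, centrifuged 5 min at 3000 rpm. Weighed samples of the octanol (100 μL) and buffer (500 μL) layers were counted. log D is the log of the ratio of counts per gram, octanol versus PBS.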

Lung [12] = experiment: Biodistribution in ddY mouse lung at 1 uCi/100 uL, iv after 15 mins by gamma counting; format: ADME, organism-based; conditions: in vivo, 0.25 h
Heart [13] = experiment: Biodistribution in ddY mouse heart at 1 uCi/100 uL, iv after 30 mins by gamma counting; format: ADME, organism-based; conditions: in vivo, 0.5 h; outline: as §1
Lung [14] = experiment: Biodistribution in ddY mouse lung at 1 uCi/100 uL, iv after 60 mins by gamma counting; format: ADME, organism-based; conditions: in vivo, 1 h
Liver [15] = experiment: Biodistribution in ddY mouse liver at 1 uCi/100 uL, iv after 15 mins by gamma counting; format: ADME, organism-based; conditions: in vivo, 0.25 h
Thyroid gland [16] = experiment: Biodistribution in ddY mouse thyroid at 1 uCi/100 uL, iv after 30 mins by gamma counting; format: ADME, organism-based; conditions: in vivo, 0.5 h
Heart [17] = experiment: Biodistribution in ddY mouse heart at 1 uCi/100 uL, iv after 2 mins by gamma counting; format: ADME, organism-based; conditions: in vivo; outline: as §1
Brain [18] = experiment: Ratio of drug uptake in ddY mouse brain at 1 uCi/100 uL, iv after 2 mins to drug uptake in ddY mouse brain at 1 uCi/100 uL, iv after 60 mins; format: ADME, organism-based; conditions: in vivo
Outline: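 Normal female ddY mice (5 weeks) received the radiotracer iv, and brain uptake (% ID/g, n = 4) was measured by gamma counting at 2 and 60 min. The index is brain uptake at 2 min divided by brain uptake at 60 min.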

Heart [19] = experiment: Biodistribution in ddY mouse heart at 1 uCi/100 uL, iv after 15 mins by gamma counting; format: ADME, organism-based; conditions: in vivo, 0.25 h; outline: as §1
Lung [20] = experiment: Biodistribution in ddY mouse lung at 1 uCi/100 uL, iv after 30 mins by gamma counting; format: ADME, organism-based; conditions: in vivo, 0.5 h
Kidney [21] = experiment: Biodistribution in ddY mouse kidney at 1 uCi/100 uL, iv after 30 mins by gamma counting; format: ADME, organism-based; conditions: in vivo, 0.5 h
Intestine [22] = experiment: Biodistribution in ddY mouse intestine at 1 uCi/100 uL, iv after 30 mins by gamma counting; format: ADME, organism-based; conditions: in vivo, 0.5 h; outline: as §1
Brain [23] = experiment: Biodistribution in ddY mouse brain at 1 uCi/100 uL, iv after 30 mins by gamma counting; format: ADME, organism-based; conditions: in vivo, 0.5 h; outline: as §1
Spleen [24] = experiment: Biodistribution in ddY mouse spleen at 1 uCi/100 uL, iv after 120 mins by gamma counting; format: ADME, organism-based; conditions: in vivo, 2 h
Liver [25] = experiment: Biodistribution in ddY mouse liver at 1 uCi/100 uL, iv after 120 mins by gamma counting; format: ADME, organism-based; conditions: in vivo, 2 h
Spleen [26] = experiment: Biodistribution in ddY mouse spleen at 1 uCi/100 uL, iv after 30 mins by gamma counting; format: ADME, organism-based; conditions: in vivo, 0.5 h
Stomach [27] = experiment: Biodistribution in ddY mouse stomach at 1 uCi/100 uL, iv after 120 mins by gamma counting; format: ADME, organism-based; conditions: in vivo, 2 h
Liver [28] = experiment: Biodistribution in ddY mouse liver at 1 uCi/100 uL, iv after 60 mins by gamma counting; format: ADME, organism-based; conditions: in vivo, 1 h
Intestine [29] = experiment: Biodistribution in ddY mouse intestine at 1 uCi/100 uL, iv after 2 mins by gamma counting; format: ADME, organism-based; conditions: in vivo; outline: as §1
Blood [30] = experiment: Biodistribution in ddY mouse blood at 1 uCi/100 uL, iv after 60 mins by gamma counting; format: ADME, organism-based; conditions: in vivo, 1 h; outline: as §1
Thyroid gland [31] = experiment: Biodistribution in ddY mouse thyroid at 1 uCi/100 uL, iv after 2 mins by gamma counting; format: ADME, organism-based; conditions: in vivo
Brain [32] = experiment: Biodistribution in ddY mouse brain at 1 uCi/100 uL, iv after 60 mins by gamma counting; format: ADME, organism-based; conditions: in vivo, 1 h; outline: as §1
Heart [33] = experiment: Biodistribution in ddY mouse heart at 1 uCi/100 uL, iv after 60 mins by gamma counting; format: ADME, organism-based; conditions: in vivo, 1 h; outline: as §1
Stomach [34] = experiment: Biodistribution in ddY mouse stomach at 1 uCi/100 uL, iv after 15 mins by gamma counting; format: ADME, organism-based; conditions: in vivo, 0.25 h
Stomach [35] = experiment: Biodistribution in ddY mouse stomach at 1 uCi/100 uL, iv after 60 mins by gamma counting; format: ADME, organism-based; conditions: in vivo, 1 h
Lung [36] = experiment: Biodistribution in ddY mouse lung at 1 uCi/100 uL, iv after 2 mins by gamma counting; format: ADME, organism-based; conditions: in vivo
Lung [37] = experiment: Biodistribution in ddY mouse lung at 1 uCi/100 uL, iv after 120 mins by gamma counting; format: ADME, organism-based; conditions: in vivo, 2 h
Thyroid gland [38] = experiment: Biodistribution in ddY mouse thyroid at 1 uCi/100 uL, iv after 15 mins by gamma counting; format: ADME, organism-based; conditions: in vivo, 0.25 h
Stomach [39] = experiment: Biodistribution in ddY mouse stomach at 1 uCi/100 uL, iv after 30 mins by gamma counting; format: ADME, organism-based; conditions: in vivo, 0.5 h
Heart [40] = experiment: Biodistribution in ddY mouse heart at 1 uCi/100 uL, iv after 120 mins by gamma counting; format: ADME, organism-based; conditions: in vivo, 2 h; outline: as §1
Kidney [41] = experiment: Biodistribution in ddY mouse kidney at 1 uCi/100 uL, iv after 2 mins by gamma counting; format: ADME, organism-based; conditions: in vivo; outline: as §1
Kidney [42] = experiment: Biodistribution in ddY mouse kidney at 1 uCi/100 uL, iv after 60 mins by gamma counting; format: ADME, organism-based; conditions: in vivo, 1 h
Liver [43] = experiment: Biodistribution in ddY mouse liver at 1 uCi/100 uL, iv after 2 mins by gamma counting; format: ADME, organism-based; conditions: in vivo
Blood [44] = experiment: Biodistribution in ddY mouse blood at 1 uCi/100 uL, iv after 15 mins by gamma counting; format: ADME, organism-based; conditions: in vivo, 0.25 h; outline: as §1
Blood [45] = experiment: Biodistribution in ddY mouse blood at 1 uCi/100 uL, iv after 2 mins by gamma counting; format: ADME, organism-based; conditions: in vivo; outline: as §1
Kidney [46] = experiment: Biodistribution in ddY mouse kidney at 1 uCi/100 uL, iv after 15 mins by gamma counting; format: ADME, organism-based; conditions: in vivo, 0.25 h; outline: as §1
Liver [47] = experiment: Biodistribution in ddY mouse liver at 1 uCi/100 uL, iv after 30 mins by gamma counting; format: ADME, organism-based; conditions: in vivo, 0.5 h
Brain [48] = experiment: Biodistribution in ddY mouse brain at 1 uCi/100 uL, iv after 120 mins by gamma counting; format: ADME, organism-based; conditions: in vivo, 2 h; outline: as §1
Blood [49] = experiment: Biodistribution in ddY mouse blood at 1 uCi/100 uL, iv after 30 mins by gamma counting; format: ADME, organism-based; conditions: in vivo, 0.5 h; outline: as §1
Intestine [50] = experiment: Biodistribution in ddY mouse intestine at 1 uCi/100 uL, iv after 60 mins by gamma counting; format: ADME, organism-based; conditions: in vivo, 1 h; outline: as §1
Intestine [51] = experiment: Biodistribution in ddY mouse intestine at 1 uCi/100 uL, iv after 120 mins by gamma counting; format: ADME, organism-based; conditions: in vivo, 2 h; outline: as §1
Spleen [52] = experiment: Biodistribution in ddY mouse spleen at 1 uCi/100 uL, iv after 60 mins by gamma counting; format: ADME, organism-based; conditions: in vivo, 1 h

`CN(C)c1ccc(/C=C/C(=O)/C=C/c2ccc([125I])cc2)cc1` gave a Drug uptake (Intestine [1]) of 7.38 % ID/g, a Drug uptake (Brain [2]) of 1.59 % ID/g and a Drug uptake (Stomach [3]) of 1.16 % ID/organ. For the same compound, the Drug uptake (Spleen [4]) was 9.94 % ID/g, the Drug uptake (Brain [5]) was 1.11 % ID/g and the Drug uptake (Thyroid gland [6]) was 32.22 % ID/g. For the same compound, the Drug uptake (Kidney [7]) was 8.55 % ID/g, the Drug uptake (Spleen [8]) was 11.59 % ID/g and the Drug uptake (Thyroid gland [9]) was 23.53 % ID/g. It also gave a Drug uptake (Blood [10]) of 2.29 % ID/g, a logD [11] of 3.66 and a Drug uptake (Lung [12]) of 12.97 % ID/g. The Drug uptake (Heart [13]) was 1.62 % ID/g, the Drug uptake (Lung [14]) was 3.64 % ID/g and the Drug uptake (Liver [15]) was 32.8 % ID/g. The Drug uptake (Thyroid gland [16]) was 26.77 % ID/g, the Drug uptake (Heart [17]) was 6.42 % ID/g and the Ratio (Brain [18]) was 5.68. It also gave a Drug uptake (Heart [19]) of 2.69 % ID/g, a Drug uptake (Lung [20]) of 6.91 % ID/g and a Drug uptake (Kidney [21]) of 15.63 % ID/g. It also gave a Drug uptake (Intestine [22]) of 11.62 % ID/g, a Drug uptake (Brain [23]) of 0.63 % ID/g and a Drug uptake (Spleen [24]) of 7.34 % ID/g. The Drug uptake (Liver [25]) was 16.47 % ID/g, the Drug uptake (Spleen [26]) was 12.26 % ID/g and the Drug uptake (Stomach [27]) was 0.77 % ID/organ. It also gave a Drug uptake (Liver [28]) of 11.54 % ID/g, a Drug uptake (Intestine [29]) of 1.38 % ID/g and a Drug uptake (Blood [30]) of 2.16 % ID/g. For the same compound, the Drug uptake (Thyroid gland [31]) was 11.56 % ID/g, the Drug uptake (Brain [32]) was 0.28 % ID/g and the Drug uptake (Heart [33]) was 1.03 % ID/g. The Drug uptake (Stomach [34]) was 1.75 % ID/organ, the Drug uptake (Stomach [35]) was 0.61 % ID/organ and the Drug uptake (Lung [36]) was 24.45 % ID/g. For the same compound, the Drug uptake (Lung [37]) was 3.35 % ID/g, the Drug uptake (Thyroid gland [38]) was 14.93 % ID/g and the Drug uptake (Stomach [39]) was 1.85 % ID/organ. It also gave a Drug uptake (Heart [40]) of 1.19 % ID/g, a Drug uptake (Kidney [41]) of 15.86 % ID/g and a Drug uptake (Kidney [42]) of 7 % ID/g. For the same compound, the Drug uptake (Liver [43]) was 44.64 % ID/g, the Drug uptake (Blood [44]) was 6.58 % ID/g and the Drug uptake (Blood [45]) was 11.62 % ID/g. The Drug uptake (Kidney [46]) was 22.23 % ID/g, the Drug uptake (Liver [47]) was 24.64 % ID/g and the Drug uptake (Brain [48]) was 0.26 % ID/g. It also gave a Drug uptake (Blood [49]) of 3.98 % ID/g, a Drug uptake (Intestine [50]) of 7.68 % ID/g and a Drug uptake (Intestine [51]) of 17.65 % ID/g. For the same compound, the Drug uptake (Spleen [52]) was 6.28 % ID/g.
